Reference: ChEMBL document CHEMBL1149768, “Novel Pd(II) complexes of 1-N-substituted 3-phenyl-2-pyrazoline derivatives and evaluation of antiamoebic activity” (Eur J Med Chem, 2008)

Each compound was assayed on Entamoeba histolytica (assay: Antiamoebic activity against Entamoeba histolytica HM1 IMSS after 72 hrs by serial dilution method).
Format: functional, organism-based
Outline: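 Compounds were dissolved in DMSO and diluted in medium to 1 mg/mL, then to 0.1 mg/mL, with two-fold serial dilutions in microplate wells. Metronidazole was the standard. Each well got 1.7 × 10⁴ trophozoites, was gassed with N₂ and held at 37 °C for 72 h. Plates were methanol-fixed, eosin-stained and solubilised in 0.1 N NaOH, and OD was read at 490 nm. IC50 came from linear regression of % inhibition versus log dose.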
With `CC(C)CNC(=S)N1CC(C)C(c2ccccc2)=N1` (stereo not given) the IC50 was 9.13 µM. `CC(C)NC(=S)N1CC(C)C(c2ccccc2)=N1` (stereo not given) showed an IC50 of 15.2 µM. In the case of `CC1CN(C(N)=S)N=C1c1ccccc1` (stereo not given), the IC50 is reported as 10.3 µM. With `CC1CN(C(=S)NC2CCCCCCC2)N=C1c1ccccc1` (stereo not given) the IC50 was 2.32 µM. With `CC1CN(C(=S)NC2CCCC2)N=C1c1ccccc1` (stereo not given) the IC50 was 8.75 µM. `CCCCNC(=S)N1CC(C)C(c2ccccc2)=N1` (stereo not given) gave an IC50 of 4.32 µM. In the case of `CC1CN(C(=S)NCc2ccccc2Cl)N=C1c1ccccc1` (stereo not given), the IC50 is reported as 4.62 µM. For `CC1CN(C(=S)NC2CCCCC2)N=C1c1ccccc1` (stereo not given), the IC50 was 6.63 µM. `Cc1ccccc1NC(=S)N1CC(C)C(c2ccccc2)=N1` (stereo not given) showed an IC50 of 4.57 µM. Compound `CC1CN(C(=S)N2CCN(c3ccccc3)CC2)N=C1c1ccccc1` (stereo not given) has an IC50 of 8.69 µM.
